Measurements taken from ChEMBL document CHEMBL1156993, “Benzyl prolinate derivatives as novel selective KCC2 blockers” (Bioorg Med Chem Lett, 2010).
In brackets after ≈: the same amount, converted by molar mass. Activity calls are given as the source filed them. No cut-off for these calls is given here.

How the values were obtained:
[1] = biological target: T1, Solute carrier family 12 member 5 (Rattus norvegicus, UniProt Q63633); assay: Antagonist activity of rat KCC2 transporter expressed in human SK-Hep cells assessed as inhibition of N-ethylmaleimide-mediated Rb+ influx after 10 mins by atomic absorption spectroscopy; assay type: functional, cell-based
T1 sequence (Q63633 whole entry): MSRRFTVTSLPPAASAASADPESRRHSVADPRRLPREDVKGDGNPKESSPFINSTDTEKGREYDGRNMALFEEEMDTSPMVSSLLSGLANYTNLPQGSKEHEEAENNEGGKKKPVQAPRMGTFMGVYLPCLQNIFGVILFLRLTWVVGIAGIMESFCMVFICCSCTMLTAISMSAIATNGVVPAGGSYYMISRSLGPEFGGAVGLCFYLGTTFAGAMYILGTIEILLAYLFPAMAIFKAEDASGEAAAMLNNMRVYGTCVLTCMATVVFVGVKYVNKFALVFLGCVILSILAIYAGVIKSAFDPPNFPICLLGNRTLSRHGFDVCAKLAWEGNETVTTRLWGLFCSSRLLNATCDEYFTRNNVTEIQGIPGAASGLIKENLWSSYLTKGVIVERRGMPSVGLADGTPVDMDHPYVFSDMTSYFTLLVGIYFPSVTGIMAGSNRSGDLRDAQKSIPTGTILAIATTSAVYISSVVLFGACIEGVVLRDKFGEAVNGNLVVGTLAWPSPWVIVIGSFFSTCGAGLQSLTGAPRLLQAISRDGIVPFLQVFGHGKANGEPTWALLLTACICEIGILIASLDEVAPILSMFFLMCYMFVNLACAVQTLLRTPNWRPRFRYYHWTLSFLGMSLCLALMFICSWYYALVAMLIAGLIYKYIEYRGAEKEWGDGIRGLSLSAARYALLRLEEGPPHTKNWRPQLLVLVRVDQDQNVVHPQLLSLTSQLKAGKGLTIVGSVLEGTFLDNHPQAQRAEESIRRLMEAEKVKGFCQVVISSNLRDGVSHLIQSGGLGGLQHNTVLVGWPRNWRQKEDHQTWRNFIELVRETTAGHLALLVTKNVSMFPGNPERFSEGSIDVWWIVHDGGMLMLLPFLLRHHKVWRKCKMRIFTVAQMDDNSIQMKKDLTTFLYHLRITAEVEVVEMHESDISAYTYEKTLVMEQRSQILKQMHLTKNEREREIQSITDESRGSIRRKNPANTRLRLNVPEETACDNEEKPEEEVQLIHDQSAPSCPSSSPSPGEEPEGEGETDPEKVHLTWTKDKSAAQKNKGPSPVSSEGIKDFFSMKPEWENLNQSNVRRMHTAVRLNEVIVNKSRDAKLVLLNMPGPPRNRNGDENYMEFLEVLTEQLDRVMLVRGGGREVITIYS
Outline: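 Rat KCC2 stably expressed in a selected clone. The co-transporter is activated with N-ethylmaleimide in the presence of the test compound, and Rb+ influx is started by adding 5 mM RbCl to the extracellular medium. Influx is stopped after 10 min by repeated washes. Intracellular Rb+ is measured by atomic absorption spectroscopy, and IC50 is reported.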

[2] = test system: Mus musculus; assay: Anticonvulsant activity in audiogenic mouse epilepsy model assessed as inhibition of sound-induced clonic phase of seizure up to 75 mg/kg, ip pretreated 5 mins before acoustic stimulation; assay type: functional, organism-based; design: dose 75 mg/kg
Outline: (§1)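 Mice are pre-selected as responders in a first acoustic challenge (85 dB, 30 s). Wild running, clonic and tonic phases are scored. The next day, compound is given ip 5 min before the same stimulus. The proportion of mice protected against each of the three phases is calculated per group, with N = 10 per dose.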

[3] = test system: Mus musculus; assay: Anticonvulsant activity in audiogenic mouse epilepsy model assessed as inhibition of sound-induced tonic convulsion phase of seizure up to 75 mg/kg, ip pretreated 5 mins before acoustic stimulation; assay type: functional, organism-based; design: dose 75 mg/kg; outline: as §1
[4] = test system: Mus musculus; assay: Anticonvulsant activity in audiogenic mouse epilepsy model assessed as inhibition of sound-induced wild running phase of seizure up to 75 mg/kg, ip pretreated 5 mins before acoustic stimulation; assay type: functional, organism-based; design: dose 75 mg/kg; outline: as §1
[5] = Antagonist activity to dog NKCC1 transporter expressed in MDCK cells assessed as inhibition of Cl- free medium-stimulated Rb+ influx at 100 uM after 45 mins by atomic absorption spectroscopy; assay type: functional, Canis lupus familiaris; details: Canis lupus familiaris, MDCK, 0.75 h
Outline: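 MDCK cells express endogenous canine NKCC1. NKCC1 is activated by incubating the cells for 2 h in Cl−-free medium. Rb+ influx is then stimulated for 45 min by adding 20 mM RbCl to the extracellular solution. Intracellular Rb+ is quantified by atomic absorption spectroscopy, and results are given as percent inhibition.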

[6] = Aqueous solubility in PBS buffer at pH 7.4; assay type: physicochemical
[7] = Intrinsic clearance in rat microsomes assessed per mg of protein; assay type: ADME, Microsome
[8] = Intrinsic clearance in rat hepatocytes assessed per 10^6 cells

CCC(=O)N1CCCC1(Cc1ccccc1)C(=O)OCc1ccccc1 (stereo unspecified)
IC50 [1]: 1.2 µM

CC(=O)N1CCCC1(Cc1ccc(S(C)(=O)=O)cc1)C(=O)OCc1ccccc1 (stereo in doubt; 13)
Activity [2]: inactive
Activity [3]: inactive
Activity [4]: inactive

NS(=O)(=O)c1cc(C(=O)O)c(NCc2ccco2)cc1Cl [FUROSEMIDE]
inhibition at 100 µM [5]: 100%

O=C(OCc1ccccc1)C1(Cc2ccccc2)CCCN1 (stereo unspecified)
IC50 [1]: > 100 µM

CC(=O)N1CCCC1(Cc1ccccc1)C(=O)O (stereo unspecified)
IC50 [1]: > 100 µM

CC(=O)N1CCCC1(Cc1ccc(F)cc1C(F)(F)F)C(=O)OCc1ccccc1 (stereo unspecified)
IC50 [1]: 4 µM

O=C(C1CC1)N1CCCC1(Cc1ccccc1)C(=O)OCc1ccccc1 (stereo unspecified)
IC50 [1]: 0.32 µM

CC(=O)N1CCCC1(Cc1ccc(C(F)(F)F)cc1)C(=O)OCc1ccccc1 (stereo unspecified)
IC50 [1]: 0.63 µM
solubility [6]: 2 µg/mL (≈ 4.93 µM)
microsomal CLint [7]: 128 µL/min/mg
hepatocyte CLint [8]: 20 µL/min/1e6 cells
inhibition at 100 µM [5]: 53%

CC(=O)N1CCCC1(Cc1ccccc1)C(=O)OCc1ccccc1 (single isomer, unassigned; (-))
IC50 [1]: 50 µM
CL [7]: 392 µL/min/mg

CC(=O)N1CCCC1(Cc1ccccc1)C(=O)OCc1ccccc1Cl (stereo unspecified)
IC50 [1]: 6 µM

CC(=O)N1CCCC1(Cc1ccccc1)C(=O)OCc1ccncc1 (stereo unspecified)
IC50 [1]: > 100 µM

CC(=O)N1CCCC1(Cc1ccc(S(C)(=O)=O)cc1)C(=O)OCc1ccccc1 (single isomer, unassigned; (-))
IC50 [1]: 40 µM

CC(=O)N1CCCC1(Cc1ccccc1)C(=O)OCC1CCCCC1 (stereo unspecified)
IC50 [1]: 63 µM

CC(=O)N1CCCC1(Cc1ccc(Cl)cc1)C(=O)OCc1ccccc1 (stereo unspecified)
IC50 [1]: 0.32 µM

CC(=O)N1CCCC1(Cc1cccc(S(C)(=O)=O)c1)C(=O)OCc1ccccc1 (stereo unspecified)
IC50 [1]: 0.25 µM
microsomal CLint [7]: 107 µL/min/mg
hepatocyte CLint [8]: 24 µL/min/1e6 cells
inhibition at 100 µM [5]: 25%

CC(=O)N1CCCC1(Cc1ccccc1)C(=O)OCc1cccc(Cl)c1 (stereo unspecified)
IC50 [1]: 2.5 µM

CC(=O)N1CCCC1(Cc1cccc(C(F)(F)F)c1)C(=O)OCc1ccccc1 (stereo unspecified)
IC50 [1]: 0.08 µM

CC(=O)N1CCCC1(CC1CCCCC1)C(=O)OCc1ccccc1 (stereo unspecified)
IC50 [1]: 1 µM
solubility [6]: 3 µg/mL (≈ 8.73 µM)
microsomal CLint [7]: 382 µL/min/mg
inhibition at 100 µM [5]: 39%

CC(=O)N1CCCC1(Cc1ccccc1)C(=O)N(C)Cc1ccccc1 (stereo unspecified)
IC50 [1]: 32 µM

CC(=O)N1CCCC1(Cc1ccncc1)C(=O)OCc1ccccc1 (stereo unspecified)
IC50 [1]: 2 µM

COc1ccc(CC2(C(=O)OCc3ccccc3)CCCN2C(C)=O)cc1C(F)(F)F (stereo unspecified)
IC50 [1]: 0.05 µM

CS(=O)(=O)N1CCCC1(Cc1ccccc1)C(=O)OCc1ccccc1 (stereo unspecified)
IC50 [1]: 1.6 µM
solubility [6]: 1 µg/mL (≈ 2.68 µM)
microsomal CLint [7]: 400 µL/min/mg
hepatocyte CLint [8]: 23 µL/min/1e6 cells
inhibition at 100 µM [5]: < 20%

CC(=O)N1CCCC1(Cc1ccccc1)C(=O)NCc1ccccc1 (stereo unspecified)
IC50 [1]: 100 µM

CC(=O)N1CCCC1(Cc1ccc(S(C)(=O)=O)cc1)C(=O)OCc1ccccc1 (single isomer, unassigned; (+))
IC50 [1]: 0.4 µM
